Assay results from ChEMBL document CHEMBL1765085, “Cytotoxic and apoptosis-inducing activities of triterpene acids from Poria cocos” (J Nat Prod, 2011).
pIC50: −log10 of the molar value. Active and inactive are the calls of the source. The rule behind the calls is not given here.

Columns and labels:
HL-60 [1] = experiment: Induction of apoptosis in human HL60 cells assessed as late apoptotic cells at 30 uM after 24 hrs by AnnexinV/propidium iodide staining (Rvb =3.3%); assay type: functional
HL-60 [2] = experiment: Cell cycle arrest in human HL60 cells assessed as accumulation at S phase at 30 uM after 48 hrs by flow cytometry (reference value: 42.6%); assay type: functional
How it was run: (§1)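 Cells seeded at 1 × 10^5 per sample for HL60 and 1.5 × 10^5 for A549, then exposed to 30 μM for 0, 24 or 48 h. After a PBS wash, DNA was stained with Nim-DAPI for 10 min at room temperature. Phase distribution was read by flow cytometry, with the sub-G1 (fragmented DNA) fraction taken as the apoptosis index. Values are means of three experiments.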

A549 [3] = experiment: Induction of mitochondrial signal transduction pathway-mediated apoptosis in human A549 cells assessed as decrease in Bcl-2 level at 30 uM after 24 to 48 hrs by Western blot analysis; assay type: functional, cell-based
How it was run: (§2)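 A549 cells (1.5 × 10^5) were pre-incubated 24 h, then given 30 μM for 24 or 48 h. Whole-cell lysates were run on 15% SDS-PAGE, transferred to PVDF and probed overnight at 4 °C for Bax, Bcl-2 and β-actin. The Bcl-2 band was quantified by densitometry relative to untreated cells, n = 3.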

HL-60 [4] = experiment: Cell cycle arrest in human HL60 cells assessed as accumulation at G2/M phase at 30 uM after 48 hrs by flow cytometry (reference value: 6.0%); assay type: functional; how it was run: as §1
A549 [5] = experiment: Induction of apoptosis in human A549 cells assessed as early apoptotic cells at 30 uM after 24 hrs by AnnexinV/propidium iodide staining (Rvb =4.3%); assay type: functional
A549 [6] = experiment: Induction of apoptosis in human A549 cells assessed as necrotic cells at 30 uM after 24 hrs by AnnexinV/propidium iodide staining (Rvb =3.4%); assay type: functional
A549 [7] = experiment: Induction of mitochondrial signal transduction pathway-mediated apoptosis in human A549 cells assessed as increase in cleaved caspase-9 level at 30 uM after 24 to 48 hrs by Western blot analysis
WI-38 = experiment: Cytotoxicity against human WI38 cells assessed as cell viability after 48 hrs by MTT assay; assay type: cell-based; details: WI-38, 48 h
How it was run: (§3)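 Growth conditions: RPMI 1640 for HL60, CRL1579, NIH:OVCAR-3, SK-BR-3, DU145 and PANC-1; D-MEM for A549; MEM for WI-38; all with 10% FBS and antibiotics, 37 °C, 5% CO2. Seeded at 3 × 10^3 cells/well (OVCAR-3 1 × 10^4), then treated 48 h with 10^-4 to 10^-6 M. MTT for 3 h, formazan dissolved in 0.04 M HCl/2-propanol, A570/630. IC50 (50% growth inhibition) from triplicates.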

HL-60 [8] = experiment: Cell cycle arrest in human HL60 cells assessed as accumulation at G2/M phase at 30 uM after 24 hrs by flow cytometry (reference value: 6.0%); assay type: functional; how it was run: as §1
A549 [9] = experiment: Cell cycle arrest in human A549 cells assessed as accumulation at S phase at 30 uM after 24 hrs by flow cytometry (reference value: 27.7%); assay type: functional; how it was run: as §1
A549 [10] = experiment: Induction of apoptosis in human A549 cells assessed as late apoptotic cells at 30 uM after 48 hrs by AnnexinV/propidium iodide staining (Rvb =1.1%); assay type: functional
A549 [11] = experiment: Cell cycle arrest in human A549 cells assessed as accumulation at Go/G1 phase at 30 uM after 24 hrs by flow cytometry (reference value: 64.3%); assay type: functional; how it was run: as §1
A549 [12] = experiment: Cell cycle arrest in human A549 cells assessed as accumulation at S phase at 30 uM after 48 hrs by flow cytometry (reference value: 27.7%); assay type: functional; how it was run: as §1
A549 [13] = experiment: Cell cycle arrest in human A549 cells assessed as accumulation at sub-G1 phase at 30 uM after 48 hrs by flow cytometry (reference value: 3.1%); assay type: functional; how it was run: as §1
[14] = Cytotoxicity in human AZ-521 cells assessed as cell viability after 48 hrs by MTT assay; assay type: functional, cell-based; details: AZ-521, 48 h
HL-60 [15] = experiment: Cell cycle arrest in human HL60 cells assessed as accumulation at sub-G1 phase at 30 uM after 24 hrs by flow cytometry (reference value: 3.0%); assay type: functional; how it was run: as §1
A549 [16] = experiment: Induction of mitochondrial signal transduction pathway-mediated apoptosis in human A549 cells assessed as increase in Bax level at 30 uM after 24 to 48 hrs by Western blot analysis; assay type: functional, cell-based; how it was run: as §2
HL-60 [17] = experiment: Induction of mitochondrial signal transduction pathway-mediated apoptosis in human HL60 cells assessed as increase in Bax level at 30 uM after 8 to 24 hrs by Western blot analysis; details: TDE = time-dependent effect
HL-60 [18] = experiment: Induction of apoptosis in human HL60 cells assessed as necrotic cells at 30 uM after 24 hrs by AnnexinV/propidium iodide staining (Rvb =2.3%); assay type: functional
HL-60 [19] = experiment: Induction of apoptosis in human HL60 cells assessed as late apoptotic cells at 30 uM after 48 hrs by AnnexinV/propidium iodide staining (Rvb =3.3%); assay type: functional
[20] = Cytotoxicity in human CRL1579 cells assessed as cell viability after 48 hrs by MTT assay; assay type: functional, cell-based; how it was run: as §3
A549 [21] = experiment: Induction of apoptosis in human A549 cells assessed as early apoptotic cells at 30 uM after 48 hrs by AnnexinV/propidium iodide staining (Rvb =4.3%); assay type: functional

C=C(CC[C@@H](CO)[C@H]1[C@H](O)C[C@@]2(C)C3=CC[C@@H](C(=C)C)[C@](C)(CCCO)C3=CC[C@]12C)C(C)C [PORICOTRIOL A]
Activity (HL-60 [1]): 14%
Activity (HL-60 [2]): 30.5%
Activity (A549 [3]): Active
Activity (HL-60 [4]): 10.9%
Activity (A549 [5]): 3.5%
Activity (A549 [6]): 4.3%
Activity (A549 [7]): inactive
pIC50 (WI-38): 4.25
Activity (HL-60 [8]): 8.8%
Activity (A549 [9]): 7.8%
Activity (A549 [10]): 20.2%
Activity (A549 [11]): 77.2%
Activity (A549 [12]): 6%
Activity (A549 [13]): 17.4%
pIC50 [14]: 5.85
Activity (HL-60 [15]): 35.4%
Activity (A549 [16]): inactive
Activity (HL-60 [17]): tde
Activity (HL-60 [18]): 3.2%
Activity (HL-60 [19]): 30.4%
pIC50 [20]: 5.26
Activity (A549 [21]): 24.1%
